We go through 4 compounds from publication PMC10959575 (Journal of the American Society for Mass Spectrometry, 2023).

Assay [1] addresses T1, α-syn (Homo sapiens, UniProt P37840). Description: Native MS of α-syn/Cu2+/CLR01 solution, 1:1:3 molar ratio. Type of assay: binding. The essentials:
(§1)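 Protein at 10–30 μM in 20 mM ammonium acetate, with ligand added to 10–50 μM. Electrosprayed at 1–2 kV on a 15T FT-ICR (capillary exit 100 V, deflector 200 V, funnel 90 V, skimmer 50 V). Spectra deconvolved. Percent binding calculated from intensities of unbound and ligand-bound peaks.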

For assay [2], the target named is α-syn/ Cu^2+ complex (Homo sapiens, UniProt P37840). Description: IM-MS of the α-syn/Cu2+ complex with and without CLR01. The settings on record: 9+ charge state. A digest of the protocol:
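Copper-bound α-syn in 20 mM ammonium acetate, analysed with test compound at 1:3 molar ratio and without it. Mobility measured by quadrupole-IM-TOF: spray 1–2 kV, sampling cone 10–20 V, source offset 20 V. Data for each charge state extracted over the [M+nH]ⁿ⁺ peak.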

Assay [3] concerns the target α-syn/Cu^2+/CLR01 complex (Homo sapiens, UniProt P37840). Description: ECD top-down FT-ICR MS of the α-syn/Cu2+/CLR01 complex. Type of assay: binding. The essentials:
(§2)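 ESI on a 15T FT-ICR instrument: spray 1–2 kV, capillary exit 100 V, deflector plate 200 V, funnel 90 V, skimmer 50 V. Complex ions isolated with a 5–20 m/z notch, then fragmented by ECD (bias 1 V, pulse 10–50 ms). Product spectra deconvoluted with S/N limit 2. c- and z-ions assigned at 5 ppm error, with ligand and metals as unlocalized modifications.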

Assay [4] addresses T1, α-syn. Nature of the assay: Native MS of α-syn/Mn2+/CLR01 solution, 1:5:3 molar ratio. The assay is classed as binding. A digest of the protocol: as §1
Assay [5] concerns the target α-syn/Mn^2+/CLR01 complex (Homo sapiens, UniProt P37840). Description: ECD top-down FT-ICR MS of the α-syn/Mn2+/CLR01 complex. The assay is classed as binding. The essentials: as §2
The target in assay [6] is T1, α-syn. Nature of the assay: IM-MS of α-syn with Mn2+ and CLR01. A digest of the protocol:
(§3)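 IM-MS on a quadrupole-IM-time-of-flight instrument: spray 1–2 kV, sampling cone 10–20 V, source offset 20 V. Spectra taken over the full m/z range, with each charge state extracted over its [M+nH]ⁿ⁺ peak. Ligand at 5x molar concentration for wild-type protein; metal-bound protein with ligand at a 1:3 molar ratio.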

The target of assay [7] is T2, WT α-syn (Homo sapiens, UniProt P37840). Nature of the assay: IM-MS of WT α-syn with CLR01. The essentials: as §3
Assay [8] addresses wildtype α-syn (Homo sapiens, UniProt P37840). Nature of the assay: ECD top-down FT-ICR MS, binding site location on WT α-syn. The settings on record: 13+ charge state, α-syn bound with 2 CLR01 molecules. A digest of the protocol: (§4)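 Protein (10–30 μM) in 20 mM ammonium acetate with test compound at 10–50 μM. Native ESI on a 15T FT-ICR: spray 1–2 kV, capillary exit 100 V, deflector 200 V, funnel 90 V, skimmer 50 V. Complexes isolated with 5–20 m/z notch, then ECD (bias 1 V, pulse 10–50 ms). Fragments deconvoluted at S/N 2. c/z ions assigned at 5 ppm error, with ligand as unlocalized modification.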

The target in assay [9] is T3, A30P α-syn (Homo sapiens, UniProt P37840, A30P). Nature of the assay: Native MS of A30P α-syn with CLR01. As to conditions: native solution conditions. Type of assay: binding. The essentials:
as §1

For assay [10], the target named is T3, A30P α-syn. Description: IM-MS of A30P α-syn/CLR01 complexes. The settings on record: 8+ and 9+ charge states. A digest of the protocol:
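WT and A30P α-syn (10–30 μM) in 20 mM ammonium acetate, with test compound at 5x molar excess. Read on a quadrupole-IM-TOF instrument: spray 1–2 kV, sampling cone 10–20 V, source offset 20 V. IM spectra taken over the full m/z range. Per-charge-state data extracted over the [M+nH]ⁿ⁺ peak.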

Assay [11] concerns the target T2, WT α-syn. Nature of the assay: Native MS of WT α-syn with CLR01. The assay is classed as binding. A digest of the protocol:
as §1

In assay [12] the target is T3, A30P α-syn. Description: ECD top-down FT-ICR MS, binding site location on A30P α-syn. As to conditions: A30P α-syn with 2 CLR01 molecules bound. A digest of the protocol: as §4
Assay [13] concerns the target wild type α-syn, acetylated α-syn, and phosphorylated α-syn (Homo sapiens, UniProt P37840). Nature of the assay: Native MS of equimolar proteoform mixture with equimolar CLR01. The assay is classed as binding. As to conditions: equimolar ratio of CLR01. A digest of the protocol:
as §1

Assay [14] has as its target acetylated α-syn (Homo sapiens, UniProt P37840). Nature of the assay: IM-MS of acetylated α-syn with CLR01. The settings on record: 9+ charge state. The essentials:
(§5)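 Acetylated (made as previously described) or phosphorylated α-syn in 20 mM ammonium acetate, mixed 1:1 molar with test compound. Ion mobility–MS run on a quadrupole-IM-TOF: spray 1–2 kV, sampling cone 10–20 V, source offset 20 V. Mobiligrams extracted per charge state over the [M+nH]ⁿ⁺ peak.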

Assay [15] has as its system tau protein. The settings on record: IM-MS; cited from earlier work.
Assay [16] deals with phosphorylated α-syn (Homo sapiens, UniProt P37840). Nature of the assay: IM-MS of phosphorylated α-syn with CLR01. As to conditions: 9+ charge state. The essentials:
as §5

For assay [17], the target named is T1, α-syn. The settings on record: IM-MS; cited from earlier work.

Regarding `[Cu+2]` [Cu^2+], the “α-syn bound by Cu2+” value in [1] (0 CLR01 molecules bound) is 65%. Also, in assay [1] (1:1:3 α-syn:Cu2+:CLR01), the “number of copper binding events” value was found to be 1. In addition, the “ion mobiligram of Cu2+ bound α-syn versus WT form” value in assay [2] (no CLR01) is given as “early arriving ensembles significantly more abundant”. The “Cu2+ binding location” value in assay [3] is given as “N-terminus”.

With `[Mn+2]` [Mn^2+], the “number of Mn2+ binding events observed” value in assay [4] (1:5:3 α-syn:Mn2+:CLR01) was “up to 5”. For the same compound, in assay [4] (CLR01 not bound to the protein), the “α-syn bound by Mn2+” value is 86%. In addition, the “Mn2+ binding location” value in [5] is recorded as “acidic C-terminal region”. Besides, the “structural effect of Mn2+ binding” value in [6] (Mn2+ alone) is given as “only slightly compacts”.

For CLR01, the “change of ion mobiligram on CLR01 binding” value in assay [7] (9+ charge state, 1 CLR01 molecule bound) is given as “increase in abundance of the early arriving ensemble”; in assay [7] (higher charge states such as 12+), “do not show significant shifts”; in assay [2] (α-syn/Cu2+ complex) it was “further increases the abundance of the early arriving conformers”; in assay [10], “early arriving ensembles increase in abundance”; in assay [14], “increase in the abundance of early arriving ensembles”; in [16], “further increase in abundance of the early arriving ensembles”. In addition, the “binding location of the second CLR01 molecule” value in assay [8] was “K12 with a secondary binding location at K21”. Further, the “number of CLR01 binding events observed” value in assay [9] is “up to 5”; in [11] (CLR01 at 5x molar concentration, deconvolved mass spectrum) it was “up to 5”; in [4] (1:5:3 α-syn:Mn2+:CLR01), not above 4. Also, the “total CLR01 bound to the protein” value in assay [9] was 74%. Also, the “number of CLR01 molecules bound simultaneously with Cu2+” value in assay [1] (1:1:3 α-syn:Cu2+:CLR01) was “Up to 3”. Further, the “α-syn bound by Cu2+” value in assay [1] (3 CLR01 molecules bound) stood at 57%. The “CLR01 in solution bound to the protein” value in assay [11] (CLR01 at 5x molar concentration) came to 63%. Also, the “Kd values for the fourth and fifth binding sites” value in assay [11] (WT α-syn titrated with CLR01, thought to bind nonspecifically) is given as “did not converge well”. Also, the CLR01 binding location entry in assay [12] was “K10 and K12 with a possible additional site of binding at K21”. Also, in assay [13], the “number of CLR01 molecules that bind each proteoform” value was “up to 2”. For the same compound, the “α-syn bound by Mn2+” value in [4] (1 CLR01 molecule bound) is recorded as 89%; in assay [4] (2 CLR01 molecules bound), 92%. The “structural effect of binding on tau protein” value in [15] is “compacts the structure of tau protein”. The “structural effect when CLR01 and Mn2+ both bind” value in assay [6] (CLR01 and Mn2+ bound) is reported as “the structure of α-syn is compacted”.

Regarding epigallocatechin-3-gallate [EGCG], the “structural effect of binding on α-syn” value in assay [17] was “promotes compaction of α-syn structure”.
